Screens from PubChem.
An excerpt weighted towards active compounds, which were near 5.7% of everything screened.
Calb FLC: affects C. albicans growth with fluconazole; C. albicans CaCi-2 (fluconazole-resistant clinical isolate) + fluconazole, Alamar Blue growth, 48 h; growth inhibition, % (concentration not given with the values); hit rate 0.57% among 300,000; AID 1979;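 active means growth inhibition above about 58% in most replicates, limit read from the data, passing the limit was not always enough; inconclusive means exactly half the replicates above a set limit; inactive means most replicates below a set limit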;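 further: all wells also contain fluconazole at 8 µg/ml as a sub-toxic cotreatment; 0% = median of DMSO wells and 100% = median of geldanamycin control wells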
Beta cell apopt: beta cell apoptosis inhibition. INS-1E cytokine-induced death, ATP luminescence, 48 h; percent of positive-control rescue, neutral wells zero. hit rate 0.8% among 300,000. protection from apoptosis, % (test concentration not listed);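 active means Every replicate reaches about 75%, or at least half do and their mean reaches it too, limit read from the data; inconclusive means At least half of replicates reach the limit but their mean does not; inactive means Under half of replicates reach the limit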;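 further: 0% = cytokine-treated negative control wells and 100% = positive control rescue; higher means more ATP so stronger rescue from cytokine killing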
T cruzi inh: blocks replication of Trypanosoma cruzi; T. cruzi beta-gal in NIH3T3, luminescence, 90 h; inhibition, % (test concentration not listed); hit rate 1.4% among 300,000;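 active means mean inhibition across valid replicates above about 55%, limit read from the data; inconclusive means mean below that limit but half or more replicates reach it; inactive means mean below it, under half of replicates reach it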;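 further: signal also drops with host cell toxicity which is not excluded here; 0% = plate median of DMSO wells and 100% = zero luminescence signal; higher percent means less beta-gal luminescence so fewer parasites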
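Read-out: Parasite load inhibition, % | Test system: Mouse NIH/3T3 fibroblasts infected with β-gal-expressing T. cruzi Tulahuen C4 | Amount: 5,000 cells/well | Medium: DMEM, 2% fetal bovine serum | Signal: GalScreen β-gal luminescence, detergent lysis, 60 min | Timing: 3 h attach, ≥90 h co-culture | Also added: Tulahuen C4 trypomastigotes, 5000/well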
SKKanGAS inh: blocks kanamycin growth of S. pyogenes SKKanGAS strain; BacTiter-Glo, 6 h; inhibition, % at 7.5 µM; hit rate 1.3% among 300,000; AID 1662;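 active means mean replicate score, as percent of positive control median, at least 50; inconclusive means mean below 50 but one replicate at or above 50; inactive means mean and every replicate below 50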;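 further: strain carries kanamycin resistance gene driven by streptokinase promoter and grows in 40 µg/ml kanamycin; loss of luminescence reflects streptokinase promoter inhibition or plain growth inhibition; 0% = median of DMSO wells and 100% = positive control at its reference dose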
Mdm2 MdmX PPI: human Mdm2/MdmX binding inhibition. O15151+Q00987. SaOS-2 split-luciferase Mdm2/MdmX complementation, luminescence. inhibition, % at 8 µM. hit rate 3% among 330,000;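 active means inhibition of at least 50% at 8 µM in the primary screen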
Target sequence (O15151 whole entry, looked up): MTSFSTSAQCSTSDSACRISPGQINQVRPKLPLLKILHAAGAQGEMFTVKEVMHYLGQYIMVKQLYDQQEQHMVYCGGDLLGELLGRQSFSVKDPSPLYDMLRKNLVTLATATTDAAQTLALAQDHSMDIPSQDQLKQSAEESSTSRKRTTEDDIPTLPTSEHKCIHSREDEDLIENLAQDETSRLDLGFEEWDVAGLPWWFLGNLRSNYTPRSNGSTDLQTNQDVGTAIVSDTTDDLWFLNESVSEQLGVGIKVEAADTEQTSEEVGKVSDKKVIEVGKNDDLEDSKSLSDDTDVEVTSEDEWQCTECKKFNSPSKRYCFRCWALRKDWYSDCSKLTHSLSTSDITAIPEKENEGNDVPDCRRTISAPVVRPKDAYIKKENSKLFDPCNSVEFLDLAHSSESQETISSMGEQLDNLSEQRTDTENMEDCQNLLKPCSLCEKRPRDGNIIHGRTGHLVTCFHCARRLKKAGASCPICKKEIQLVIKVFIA
Target sequence (Q00987 whole entry, looked up): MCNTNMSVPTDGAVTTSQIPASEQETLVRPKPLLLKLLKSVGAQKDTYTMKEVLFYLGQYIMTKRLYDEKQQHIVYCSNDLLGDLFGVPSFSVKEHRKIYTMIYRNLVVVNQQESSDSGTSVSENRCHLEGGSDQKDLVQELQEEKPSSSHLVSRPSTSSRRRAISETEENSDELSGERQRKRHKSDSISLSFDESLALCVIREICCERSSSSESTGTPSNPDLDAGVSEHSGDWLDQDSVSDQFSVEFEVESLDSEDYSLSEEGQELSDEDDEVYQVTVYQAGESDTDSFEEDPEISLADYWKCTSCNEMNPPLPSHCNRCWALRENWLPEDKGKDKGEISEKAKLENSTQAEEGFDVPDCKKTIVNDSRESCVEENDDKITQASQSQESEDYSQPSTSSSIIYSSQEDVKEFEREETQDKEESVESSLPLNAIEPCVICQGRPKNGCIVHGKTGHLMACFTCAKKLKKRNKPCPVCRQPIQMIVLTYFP
CSC inhib: cancer stem cell inhibition; cancer stem cell-like cells viability, luminescence; inhibition, % at 7.5 µM; hit rate 1.1% among 300,000; AID 2717; in the data active means inhibition above about 75%; inconclusive means no clear call, values can overlap the other calls; tested in HMLE shEcad cells
Mdm2-MdmX conf: human Mdm2/MdmX binding inhibition, confirmed. inhibition, % at 8 µM. shares compounds with Mdm2 MdmX PPI. luminescent assay. AID 489028. hit rate 55% among 10,000; in the data active means inhibition above about 40%
Full FLuc ctr: inhibits full-length luciferase, flagging false Mdm2/MdmX hits | inhibition, % at 8 µM | hit rate 77% among 6,200 | shares compounds with Mdm2 MdmX PPI | SaOS-2 full-length luciferase counterscreen, luminescence;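 active means mean inhibition at 8 µM reaching about 37%, which flags the compound as non-specific, limit read from the data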;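 further: p53-null SaOS-2 cells with luciferase driven by a doxycycline-inducible promoter; compound on cells about two nights before reading with doxycycline added after day one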
* hit, by the source's call.

Screening CCOC(=O)CC1C(=O)NCCN1C(=O)c1c(F)cccc1F (stereo not drawn) returned Calb FLC -2, Beta cell apopt -1, T cruzi inh -6, SKKanGAS inh 1, Mdm2 MdmX PPI 16 and CSC inhib 1.
`N/C(=N\NS(=O)(=O)c1ccccc1Cl)c1ccccn1` gave Calb FLC -2, T cruzi inh 1, SKKanGAS inh -3, Mdm2 MdmX PPI 10 and CSC inhib -6.
`CCCCCCCCn1c2c(c(=N)c3ccccc31)CCC2` gave Calb FLC inconclusive, T cruzi inh 60*, SKKanGAS inh 3, Mdm2 MdmX PPI 85*, Mdm2-MdmX conf 86* and Full FLuc ctr 27.
COc1ccc(SC[C@H](C)CN2CC[C@H](NC(=O)OCc3ccccc3)CCC2=O)cc1 was read as Beta cell apopt -5, Mdm2 MdmX PPI 10 and CSC inhib 20.
Screening CCOc1cc(CNCCCN2CCOCC2)ccc1OCC(=O)Nc1cccc2ccccc12 returned Calb FLC -45, Beta cell apopt 17, T cruzi inh 45, SKKanGAS inh 1, Mdm2 MdmX PPI 78*, CSC inhib 11, Mdm2-MdmX conf 54* and Full FLuc ctr 54*.
`CN1CCc2nc(SCC(=O)Nc3ccc(OC(F)(F)F)cc3)c(C#N)c(-c3cccs3)c2C1` gave Calb FLC -3, Beta cell apopt -10, T cruzi inh 44, SKKanGAS inh 31, Mdm2 MdmX PPI 15 and CSC inhib 0.
CCOC(=O)[C@H]1[C@H]2COc3ccc(Br)cc3[C@@H]2N2C(=O)c3cc(F)c(F)cc3NC(=O)[C@@]12C was read as Beta cell apopt 5, Mdm2 MdmX PPI 25 and CSC inhib 1.
For O=C(Sc1cccc2cccnc12)c1ccc(F)cc1 the results were Mdm2 MdmX PPI 93*, Mdm2-MdmX conf 95* and Full FLuc ctr 15.
Screening COc1ccc(C=C2c3ccccc3C(=O)c3ccccc32)c(OC)c1 returned Calb FLC 7, Beta cell apopt 8, T cruzi inh 9, SKKanGAS inh -5, Mdm2 MdmX PPI 66*, CSC inhib -10, Mdm2-MdmX conf 57* and Full FLuc ctr 97*.
Screening O=C(N/N=C/c1ccco1)C1CC1c1ccccc1 (stereo not drawn) returned Calb FLC -6, Beta cell apopt 0, T cruzi inh -4, SKKanGAS inh 1, Mdm2 MdmX PPI -20 and CSC inhib -5.
Screening Cc1ccc(S(=O)(=O)Nc2cccc(C(=O)NCc3cccnc3)c2)cc1F returned Calb FLC -7, Beta cell apopt 20, T cruzi inh 10, SKKanGAS inh 8, Mdm2 MdmX PPI 51*, CSC inhib 59, Mdm2-MdmX conf 76* and Full FLuc ctr 62*.
Screening COc1cc2c(cc1OC)C(c1ccccc1)N(C(=O)CCl)CC2 (stereo not drawn) returned Calb FLC -26, Beta cell apopt 9, T cruzi inh -3, SKKanGAS inh -7, Mdm2 MdmX PPI 100*, CSC inhib -9 and Mdm2-MdmX conf 9.
For O=C(O)CCC(=O)OCCCc1cc2ccccc2c(=O)o1 the results were Beta cell apopt -3, Mdm2 MdmX PPI -18 and CSC inhib 12.
Screening CCC(C(=O)O/N=C(\N)c1ccc(C)cc1)c1ccccc1 (stereo not drawn) returned Calb FLC 4, Beta cell apopt -5, T cruzi inh 0, SKKanGAS inh -2, Mdm2 MdmX PPI 51* and Mdm2-MdmX conf 18.
Screening COc1cc(NC(=O)CSc2nc(C3CC3)nc3ccccc23)cc(OC)c1 returned Calb FLC -5, Beta cell apopt -9, T cruzi inh 10, SKKanGAS inh -4, Mdm2 MdmX PPI 54*, CSC inhib -11 and Mdm2-MdmX conf -19.
For Cc1ccc(C)c(OCC(=O)Nc2ccc(S(=O)(=O)N3CCN(C)CC3)cc2)c1 the results were Calb FLC 4, Beta cell apopt 2, T cruzi inh 0, SKKanGAS inh 3, Mdm2 MdmX PPI -16 and CSC inhib -2.
For COc1cc(C2=NOC(C(=O)NCc3ccc(F)cc3)C2)cc(OC)c1OC (stereo not drawn) the results were Calb FLC 5, Beta cell apopt 22, T cruzi inh -5, SKKanGAS inh -2, Mdm2 MdmX PPI 61*, Mdm2-MdmX conf 58* and Full FLuc ctr 83*.
For COc1ccc2c(c1)C(=O)N1[C@H]3c4cc(Br)ccc4OC[C@@H]3[C@H](c3ccccc3)[C@]1(C)C(=O)N2 the results were Beta cell apopt 9, Mdm2 MdmX PPI 64*, CSC inhib -13, Mdm2-MdmX conf 63* and Full FLuc ctr 37*.
For CC(NC(=O)c1ccccc1F)C1CC1 (stereo not drawn) the results were Calb FLC 3, Beta cell apopt -3, T cruzi inh -14, SKKanGAS inh 2, Mdm2 MdmX PPI 15 and CSC inhib 7.
COCCNC(=S)NCc1ccc2[nH]c3c(c2c1)CCCC3 was read as Calb FLC -5, T cruzi inh -4, SKKanGAS inh -3, Mdm2 MdmX PPI -12 and CSC inhib -1.
Screening COc1ccc(C(=O)c2sc(Nc3ccccc3)c(C(=O)Nc3ccc(OC)c(OC)c3)c2N)cc1 returned Calb FLC 1, Beta cell apopt -2, T cruzi inh 4, SKKanGAS inh 17, Mdm2 MdmX PPI 6 and CSC inhib 19.
COc1ccc(-c2cc(C(=O)NNC3=NCCC3)c3c(C)nn(-c4ccccc4)c3n2)cc1 was read as Calb FLC -7, Beta cell apopt 41, T cruzi inh 1, SKKanGAS inh -14, Mdm2 MdmX PPI 69*, Mdm2-MdmX conf 56* and Full FLuc ctr 34.
Screening Cc1sc(NC(=O)Cn2[nH]c(=O)c3ccccc3c2=O)nc1-c1ccccc1 returned Calb FLC 3, Beta cell apopt 3, T cruzi inh -15, SKKanGAS inh 7, Mdm2 MdmX PPI 56*, CSC inhib 8 and Mdm2-MdmX conf 8.
For O=C(Nc1ccc([N+](=O)[O-])cc1)Nc1ccc(Cl)cc1F the results were Calb FLC -14, Beta cell apopt 108*, T cruzi inh -8, SKKanGAS inh 58*, Mdm2 MdmX PPI 87*, CSC inhib -6, Mdm2-MdmX conf 91* and Full FLuc ctr 73*.
O=C(CSc1nnnn1-c1ccccc1)Nc1ncc(Cc2cccc(Cl)c2Cl)s1 was read as Calb FLC 22, Beta cell apopt 1, T cruzi inh 6, SKKanGAS inh -8, Mdm2 MdmX PPI 56*, CSC inhib 6 and Mdm2-MdmX conf 16.
